Data from ChEMBL document CHEMBL1143349, “Novel non-peptide nociceptin/orphanin FQ receptor agonist, 1-[1-(1-Methylcyclooctyl)-4-piperidinyl]-2-[(3R)-3-piperidinyl]-1H-benzimidazole: design, synthesis, and structure-activity relationship of oral receptor occupancy in the brain for orally potent antianxiety drug” (J Med Chem, 2009).
pEC50, pKi: −log10 of the molar value.

What was measured:
[1] = target: T1, Kappa-type opioid receptor (Homo sapiens, UniProt P41145); assay: Displacement of [3H]enadoline from human kappa opioid receptor expressed in HEK293 cells; type: cell-based
T1 sequence (P41145 whole entry): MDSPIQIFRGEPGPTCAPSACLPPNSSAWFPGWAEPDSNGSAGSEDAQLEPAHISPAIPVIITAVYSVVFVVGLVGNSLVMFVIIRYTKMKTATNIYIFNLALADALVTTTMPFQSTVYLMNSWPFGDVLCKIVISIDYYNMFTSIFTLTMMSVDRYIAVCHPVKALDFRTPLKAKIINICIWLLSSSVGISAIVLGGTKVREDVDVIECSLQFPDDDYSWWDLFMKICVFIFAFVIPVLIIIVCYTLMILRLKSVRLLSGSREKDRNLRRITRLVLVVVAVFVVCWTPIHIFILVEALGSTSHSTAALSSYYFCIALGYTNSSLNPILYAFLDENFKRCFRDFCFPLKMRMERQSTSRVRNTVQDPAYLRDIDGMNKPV

[2] = target: T1, Kappa-type opioid receptor; assay: Agonist activity at human kappa opioid receptor expressed in HEK293 cells by [35S]GTPgammaS binding; type: functional, cell-based
Mu-type opioid receptor [3] = target: T2, Mu-type opioid receptor (Homo sapiens, UniProt P35372); assay: Displacement of [3H]DAMGO from human mu opioid receptor expressed in CHOK1 cells; type: cell-based, CHO-K1
T2 sequence (P35372 whole entry): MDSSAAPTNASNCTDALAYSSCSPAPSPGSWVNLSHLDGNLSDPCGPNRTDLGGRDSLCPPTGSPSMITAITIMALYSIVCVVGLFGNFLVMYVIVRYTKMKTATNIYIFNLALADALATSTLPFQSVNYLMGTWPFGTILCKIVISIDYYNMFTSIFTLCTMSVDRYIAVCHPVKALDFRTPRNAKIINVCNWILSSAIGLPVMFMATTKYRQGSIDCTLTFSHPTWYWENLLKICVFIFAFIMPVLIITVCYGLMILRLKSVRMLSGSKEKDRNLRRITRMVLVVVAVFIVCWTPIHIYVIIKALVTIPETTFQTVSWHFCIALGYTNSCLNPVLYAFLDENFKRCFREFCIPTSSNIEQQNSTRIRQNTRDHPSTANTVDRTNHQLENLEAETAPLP

[4] = target: T3, Delta-type opioid receptor (Homo sapiens, UniProt P41143); assay: Displacement of [3H]DPDPE from human delta opioid receptor expressed in CHOK1 cells; type: cell-based, CHO-K1
T3 sequence (P41143 whole entry): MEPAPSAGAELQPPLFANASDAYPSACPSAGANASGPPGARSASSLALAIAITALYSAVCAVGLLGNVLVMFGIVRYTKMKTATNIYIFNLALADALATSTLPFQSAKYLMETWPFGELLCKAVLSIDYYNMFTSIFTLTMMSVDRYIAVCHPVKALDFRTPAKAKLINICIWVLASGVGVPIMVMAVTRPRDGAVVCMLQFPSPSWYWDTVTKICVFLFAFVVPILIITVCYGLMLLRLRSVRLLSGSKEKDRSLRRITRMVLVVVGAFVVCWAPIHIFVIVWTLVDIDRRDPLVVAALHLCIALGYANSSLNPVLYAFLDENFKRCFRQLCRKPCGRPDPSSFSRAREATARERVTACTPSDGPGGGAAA

Nociceptin receptor [5] = target: T4, Nociceptin receptor (Homo sapiens, UniProt P41146); assay: Displacement of [3H]N/OFQ from human NOP receptor expressed in HEK293 cells; type: cell-based
T4 sequence (P41146 whole entry): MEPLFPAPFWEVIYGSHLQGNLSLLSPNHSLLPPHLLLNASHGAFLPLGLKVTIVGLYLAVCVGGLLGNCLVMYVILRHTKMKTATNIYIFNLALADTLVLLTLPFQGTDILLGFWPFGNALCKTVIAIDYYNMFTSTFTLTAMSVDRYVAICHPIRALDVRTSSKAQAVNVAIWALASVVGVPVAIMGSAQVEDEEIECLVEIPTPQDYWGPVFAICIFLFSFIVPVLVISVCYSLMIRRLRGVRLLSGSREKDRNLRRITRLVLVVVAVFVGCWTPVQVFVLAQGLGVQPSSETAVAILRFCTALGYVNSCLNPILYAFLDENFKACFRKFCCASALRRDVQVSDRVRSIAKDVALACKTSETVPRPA

Nociceptin receptor [6] = target: T4, Nociceptin receptor; assay: Agonist activity at human NOP receptor expressed in HEK293 cells by [35S]GTPgammaS binding; type: functional, cell-based
Mu-type opioid receptor [7] = target: T2, Mu-type opioid receptor; assay: Agonist activity at human mu opioid receptor expressed in CHOK1 cells by [35S]GTPgammaS binding; type: functional, cell-based, CHO-K1
Mus musculus = assay: Ex vivo receptor occupancy of NOP receptor in ddY mouse brain at 10 mg/kg, po after 1 hr by [3H]N/OFQ binding assay; type: functional
Outline: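 Male ddY mice (5-6 week), water-deprived 24 h, dosed orally at 10 mg/kg in 0.1% methylcellulose. Brain removed 1 h later; cerebellum and medulla discarded, membranes prepared at 4 °C. Membranes (160 µg protein) incubated with 0.3 nM [3H]N/OFQ, 30 min, 25 °C; filtration read-out. Nonspecific binding with 1 µM N/OFQ. Occupancy is inhibition of specific binding versus vehicle-treated mice, three mice, mean ± SEM.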

[8] = target: T3, Delta-type opioid receptor; assay: Agonist activity at human delta opioid receptor expressed in CHOK1 cells by [35S]GTPgammaS binding; type: functional, cell-based, CHO-K1
[9] = target: T3, Delta-type opioid receptor; assay: Displacement of [3H]DPDPE from human delta opioid receptor expressed in CHOK1 cells at 1 uM; type: cell-based; settings: CHO-K1

Structure (SMILES)	pKi [1]	pEC50 [2]	pKi (Mu-type opioid receptor [3])	pKi [4]	pKi (Nociceptin receptor [5])	pEC50 (Nociceptin receptor [6])	pEC50 (Mu-type opioid receptor [7])	Activity (Mus musculus) [%]	pEC50 [8]	Activity [9] [%]
CC1(N2CCC(n3c(-c4cccc(OCCO)c4)nc4ccccc43)CC2)CCCCCCC1	7.37	7.32	7.96	8.02	9.52	8.59	< 6.41	38	–	–
CC1(N2CCC(n3c(-c4cc5ccccc5o4)nc4ccccc43)CC2)CCCCCCC1	–	–	6.99	–	9.28	8.51	5.43	34	–	–
CC1(N2CCC(n3c([C@@H]4CCCNC4)nc4ccccc43)CC2)CCCCCCC1	7.64	7.10	–	< 6.18	–	–	–	53	5.33	–
CC1(N2CCC(n3c(-c4cccc(CN)c4)nc4ccccc43)CC2)CCCCCCC1	7.14	6.81	7.70	6.85	–	–	6.47	30	–	–
CC1(N2CCC(n3c(-c4cccc(S(C)(=O)=O)c4)nc4ccccc43)CC2)CCCCCCC1	–	–	8.20	–	9.82	8.80	6.54	34	–	–
CC1(N2CCC(n3c([C@H]4CCCNC4)nc4ccccc43)CC2)CCCCCCC1	8.04	8.08	–	6.77	–	–	–	–	6.29	–
CC1(N2CCC(n3c(-c4ccc5cc[nH]c5c4)nc4ccccc43)CC2)CCCCCCC1	–	–	6.82	–	8.77	7.89	5.06	-10	–	–
CC1CN(c2nc3ccccc3n2C2CCN(C3(C)CCCCCCC3)CC2)CC(C)N1 (configuration not stated)	7.82	7.74	7.68	–	–	–	6.71	–	–	29
CC1(N2CCC(n3c(-c4ccc(F)c(Cl)c4)nc4ccccc43)CC2)CCCCCCC1	–	–	7.35	–	–	–	6.12	31	–	–
CN1CCC[C@H](c2nc3ccccc3n2C2CCN(C3(C)CCCCCCC3)CC2)C1	8.00	7.89	7.96	6.96	9.62	8.80	7.15	–	6.41	–
CC1(N2CCC(n3c(-c4cccc(C(F)(F)F)c4)nc4ccccc43)CC2)CCCCCCC1	6.45	5.80	7.19	7.24	9.20	8.24	5.00	3.2	–	–
CN1CCC[C@@H](c2nc3ccccc3n2C2CCN(C3(C)CCCCCCC3)CC2)C1	7.60	7.15	8.43	< 6.30	9.70	8.85	7.17	61	5.66	–
CC1(N2CCC(n3cnc4ccccc43)CC2)CCCCCCC1	–	–	7.96	–	–	–	–	–	–	–
